According to ChEMBL document CHEMBL1212799 (2010):
In brackets after ≈: the same amount, converted by molar mass.

Assays:
Klebsiella pneumoniae [1] = test: Antibacterial activity against Klebsiella pneumoniae isolate 334 in vitro pharmacodynamic model; format: functional
Procedure, shortened: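 Simulated peak 38.4 µg/ml, trough 3.04 µg/ml. CAMHB at 37°C, 10^6 CFU/ml from overnight culture, drug started at 0.5 h. Two treated models plus one growth control. Change in log10 CFU/ml over 24 h on blood agar. Detection limit 10^1 CFU/ml.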

Klebsiella pneumoniae [2] = test: fT>MIC in Klebsiella pneumoniae isolate 328A at 2 gram for every 8 hrs administered as 3 hrs infusion over 24 hrs in in vitro pharmcodynamic model; format: functional
Procedure, shortened: (§1)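 Samples assayed by HPLC (linear 0.25–40 µg/ml). Time free drug stayed above the modal triplicate broth-microdilution MIC (CLSI) calculated for each 8-h interval.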

Klebsiella pneumoniae [3] = test: fT>MIC in Klebsiella pneumoniae isolate 351 at 2 gram for every 8 hrs administered as 3 hrs infusion over 24 hrs in in vitro pharmcodynamic model; format: functional; procedure, shortened: as §1
Klebsiella pneumoniae [4] = test: fT>MIC in Klebsiella pneumoniae isolate 361 at 2 gram for every 8 hrs administered as 3 hrs infusion over 24 hrs in in vitro pharmcodynamic model; format: functional; procedure, shortened: as §1
Pseudomonas aeruginosa [5] = test: fT>MIC in Pseudomonas aeruginosa isolate 1177 at 2 gram for every 8 hrs administered as 3 hrs infusion over 24 hrs in in vitro pharmcodynamic model; format: functional
Klebsiella pneumoniae [6] = test: fT>MIC in Klebsiella pneumoniae isolate 353 at 2 gram for every 8 hrs administered as 3 hrs infusion measured over 0-8 hrs in in vitro pharmcodynamic model; format: functional, isoalte 353; procedure, shortened: as §1
Klebsiella pneumoniae [7] = test: fT>MIC in Klebsiella pneumoniae isolate 368 at 2 gram for every 8 hrs administered as 3 hrs infusion measured over 0-8 hrs in in vitro pharmcodynamic model; format: functional; procedure, shortened: as §1
Pseudomonas aeruginosa [8] = test: fT>MIC in Pseudomonas aeruginosa isolate 1038 at 2 gram for every 8 hrs administered as 3 hrs infusion measured over 0-8 hrs in in vitro pharmcodynamic model; format: functional
Pseudomonas aeruginosa [9] = test: fT>MIC in Pseudomonas aeruginosa isolate 988 at 2 gram for every 8 hrs administered as 3 hrs infusion measured over 0-8 hrs in in vitro pharmcodynamic model; format: functional
Klebsiella pneumoniae [10] = test: fT>MIC in Klebsiella pneumoniae isolate 357 at 2 gram for every 8 hrs administered as 3 hrs infusion measured over 8-16 hrs in in vitro pharmcodynamic model; format: functional; procedure, shortened: as §1
Klebsiella pneumoniae [11] = test: fT>MIC in Klebsiella pneumoniae isolate 328A at 2 gram for every 8 hrs administered as 3 hrs infusion measured over 16-24 hrs in in vitro pharmcodynamic model; format: functional; procedure, shortened: as §1
Klebsiella pneumoniae [12] = test: fT>MIC in Klebsiella pneumoniae isolate 334 at 2 gram for every 8 hrs administered as 3 hrs infusion measured over 16-24 hrs in in vitro pharmcodynamic model; format: functional; procedure, shortened: as §1
Klebsiella pneumoniae [13] = test: fT>MIC in Klebsiella pneumoniae isolate 375 at 2 gram for every 8 hrs administered as 3 hrs infusion measured over 16-24 hrs in in vitro pharmcodynamic model; format: functional
Pseudomonas aeruginosa [14] = test: fT>MIC in Pseudomonas aeruginosa isolate 1030 at 2 gram for every 8 hrs administered as 3 hrs infusion measured over 16-24 hrs in in vitro pharmcodynamic model; format: functional
Pseudomonas aeruginosa [15] = test: fT>MIC in Pseudomonas aeruginosa isolate 896 at 2 gram for every 8 hrs administered as 3 hrs infusion measured over 16-24 hrs in in vitro pharmcodynamic model; format: functional
Klebsiella pneumoniae [16] = test: Antibacterial activity against Klebsiella pneumoniae isolate 377 assessed as reduction of bacterial count at 2 ug/ml within 6 hrs in vitro pharmacodynamic model; format: functional
Klebsiella pneumoniae [17] = test: Antibacterial activity against Klebsiella pneumoniae isolate 334 assessed as reduction of bacterial count at 32 ug/ml within 6 hrs in vitro pharmacodynamic model; format: functional
Pseudomonas aeruginosa [18] = test: Antibacterial activity against Pseudomonas aeruginosa isolate 762 assessed as reduction of bacterial count at 16 ug/ml within 6 hrs in vitro pharmacodynamic model; format: functional

SMILES: C[C@@H](O)[C@H]1C(=O)N2C(C(=O)O)=C(S[C@@H]3CN[C@H](C(=O)N(C)C)C3)[C@H](C)[C@H]12 [MEROPENEM]
- MIC (Klebsiella pneumoniae [1]): 32 µg/mL (≈ 83.4 µM)
- fT>MIC (Klebsiella pneumoniae [2]): 69%
- fT>MIC (Klebsiella pneumoniae [3]): 69%
- fT>MIC (Klebsiella pneumoniae [4]): 0%
- fT>MIC (Pseudomonas aeruginosa [5]): 69%
- fT>MIC (Klebsiella pneumoniae [6]): 38%
- fT>MIC (Klebsiella pneumoniae [7]): 0%
- fT>MIC (Pseudomonas aeruginosa [8]): 94%
- fT>MIC (Pseudomonas aeruginosa [9]): 47%
- fT>MIC (Klebsiella pneumoniae [10]): 0%
- fT>MIC (Klebsiella pneumoniae [11]): 78%
- fT>MIC (Klebsiella pneumoniae [12]): 0%
- fT>MIC (Klebsiella pneumoniae [13]): 0%
- fT>MIC (Pseudomonas aeruginosa [14]): 78%
- fT>MIC (Pseudomonas aeruginosa [15]): 56%
- log10cfu (Klebsiella pneumoniae [16]): >3
- log10cfu (Klebsiella pneumoniae [17]): >3
- log10cfu (Pseudomonas aeruginosa [18]): >=3
